Measurements as given in ChEMBL document CHEMBL1122630, “Inhibitors of inosinic acid dehydrogenase. 2-Substituted inosinic acids” (J Med Chem, 1984).

Tests used:
[1] = target: T1, Inosine-5'-monophosphate dehydrogenase (Escherichia coli K-12, UniProt P0ADG7); assay: Ability to inhibit Inosine-5'-monophosphate dehydrogenase isolated from Escherichia coli; details: read-out: I50
T1 sequence (P0ADG7 whole entry): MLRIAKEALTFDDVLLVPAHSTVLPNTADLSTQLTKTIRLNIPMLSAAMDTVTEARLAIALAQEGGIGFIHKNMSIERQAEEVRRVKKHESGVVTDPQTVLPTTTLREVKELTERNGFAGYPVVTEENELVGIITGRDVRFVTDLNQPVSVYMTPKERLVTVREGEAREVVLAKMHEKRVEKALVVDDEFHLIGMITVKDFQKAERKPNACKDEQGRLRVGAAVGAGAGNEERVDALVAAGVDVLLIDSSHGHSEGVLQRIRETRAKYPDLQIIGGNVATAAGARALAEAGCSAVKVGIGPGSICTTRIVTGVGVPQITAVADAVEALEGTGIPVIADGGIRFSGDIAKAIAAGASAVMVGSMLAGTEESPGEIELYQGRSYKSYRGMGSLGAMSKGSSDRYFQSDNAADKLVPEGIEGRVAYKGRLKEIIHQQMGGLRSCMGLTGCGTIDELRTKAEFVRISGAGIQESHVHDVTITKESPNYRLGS
Summary of the method: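 Crude E. coli IMP dehydrogenase (0–40% ammonium sulfate precipitate) in 0.05 M Tris pH 8.5 with 33.4 mM KCl, 1.5 mM glutathione, 0.8 mM NAD+ and 0.002 unit enzyme, run at 25 °C. NADH rise at 340 nm gave initial rates. I50 was read graphically at 50 µM IMP, with inhibitor levels bracketing 50%; duplicates agreed within 20%. Ki came from a competitive-equation fit over 10–75 µM IMP.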

[2] = target: IMP dehydrogenase (Escherichia coli); assay: Ability to inhibit Inosine-5'-monophosphate dehydrogenase isolated from Escherichia coli

Ki [2] [µM]	Structure (SMILES)	IC50 [1] [µM]
–	CCCCCCCc1nc(O)c2ncn(C3O[C@@H](COP(=O)(O)O)[C@H](O)[C@@H]3O)c2n1 (some centres undefined)	270
–	O=[N+]([O-])c1cc(CSc2nc(O)c3ncn(C4O[C@@H](COP(=O)(O)O)[C@H](O)[C@@H]4O)c3n2)cc([N+](=O)[O-])c1 (some centres undefined)	85
–	CCCCCCCCCc1nc(O)c2ncn(C3O[C@@H](COP(=O)(O)O)[C@H](O)[C@@H]3O)c2n1 (some centres undefined)	160
–	CCCCCCc1nc(O)c2ncn(C3O[C@@H](COP(=O)(O)O)[C@H](O)[C@@H]3O)c2n1 (some centres undefined)	580
190	CCCc1nc(O)c2ncn(C3O[C@@H](COP(=O)(O)O)[C@H](O)[C@@H]3O)c2n1 (some centres undefined)	–
–	COc1ccc(-c2nc(O)c3ncn(C4O[C@@H](COP(=O)(O)O)[C@H](O)[C@@H]4O)c3n2)cc1 (some centres undefined)	810
–	O=P(O)(O)OC[C@@H]1OC(n2cnc3c(O)nc(Cc4ccccc4)nc32)[C@@H](O)[C@H]1O (some centres undefined)	770
46	COc1nc(O)c2ncn(C3O[C@@H](COP(=O)(O)O)[C@H](O)[C@@H]3O)c2n1 (some centres undefined)	–
600	Cc1nc(O)c2ncn(C3O[C@@H](COP(=O)(O)O)[C@H](O)[C@@H]3O)c2n1 (some centres undefined)	–
–	O=P(O)(O)OC[C@@H]1OC(n2cnc3c(O)nc(Cc4cccnc4)nc32)[C@@H](O)[C@H]1O (some centres undefined)	430
–	O=P(O)(O)OC[C@@H]1OC(n2cnc3c(O)nc(-c4ccccc4)nc32)[C@@H](O)[C@H]1O (some centres undefined)	> 1000
–	O=P(O)(O)OC[C@@H]1OC(n2cnc3c(O)nc(SCc4ccccc4Cl)nc32)[C@@H](O)[C@H]1O (some centres undefined)	72
–	O=[N+]([O-])c1cccc(CSc2nc(O)c3ncn(C4O[C@@H](COP(=O)(O)O)[C@H](O)[C@@H]4O)c3n2)c1 (some centres undefined)	33
120	O=P(O)(O)OC[C@@H]1OC(n2cnc3c(O)nc(Cl)nc32)[C@@H](O)[C@H]1O (some centres undefined)	–
–	CCCCCCCCc1nc(O)c2ncn(C3O[C@@H](COP(=O)(O)O)[C@H](O)[C@@H]3O)c2n1 (some centres undefined)	680
–	CCCCCCCCCCc1nc(O)c2ncn(C3O[C@@H](COP(=O)(O)O)[C@H](O)[C@@H]3O)c2n1 (some centres undefined)	150
–	O=P(O)(O)OC[C@@H]1OC(n2cnc3c(O)nc(-c4cccnc4)nc32)[C@@H](O)[C@H]1O (some centres undefined)	> 1000
–	O=P(O)(O)OC[C@@H]1OC(n2cnc3c(O)nc(/C=C/c4ccccc4)nc32)[C@@H](O)[C@H]1O (some centres undefined)	69
–	O=[N+]([O-])c1ccc(CSc2nc(O)c3ncn(C4O[C@@H](COP(=O)(O)O)[C@H](O)[C@@H]4O)c3n2)cc1 (some centres undefined)	56
